Measured values reported in ChEMBL document CHEMBL4316598, “Synthesis, antiproliferative and apoptosis induction potential activities of novel bis(indolyl)hydrazide-hydrazone derivatives” (Bioorg Med Chem, 2019).
Active and inactive are the calls of the source. The rule behind the calls is not given here.

Experiments:
HeLa [1] = assay: Induction of apoptosis in human HeLa cells assessed as up-regulation of total p53 level at 5 uM after 12 hrs by sandwich ELISA; format: functional, cell-based
Outline: (§1)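 Cells were treated at 5 µM for 12, 24 and 48 h. Lysis was in ice-cold lysis buffer with 1 mM PMSF (5 min on ice), followed by three freeze-thaw cycles and a 10 min spin at 4 °C. Acetylated and total p53 were measured in the supernatant by kit sandwich ELISA, read at 450 nm. The control index is sample absorbance divided by that of untreated cells at the same time. Values are mean ± SD of triplicate experiments.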

MCF7 [2] = assay: Induction of apoptosis in human MCF7 cells assessed as increase in Mcl-1 short level at 1 to 3 uM after 24 hrs by Western blot analysis; format: functional, cell-based
Outline: (§2)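 Cells were treated at 1, 3 and 5 µM for 24 h at 37 °C. Lysis was in ice-cold Triton X-100 buffer with protease and phosphatase inhibitors; nuclear proteins were extracted separately. Protein was quantified by BCA. Lysates were separated by electrophoresis, transferred to nitrocellulose and blocked in non-fat milk for 1 h. Primary antibody was applied overnight at 4 °C and secondary for 1 h at 28 °C. Detection was by enhanced chemiluminescence.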

HeLa [3] = assay: Induction of apoptosis in human HeLa cells assessed as late apoptotic cells at 1 uM after 12 hrs by annexin-V FITC/propidium iodide staining based flow cytometric analysis relative to control; format: functional
Outline: (§3)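 Cells were grown in DMEM with 10% heat-inactivated FBS at 37 °C and 5% CO₂, then plated at 500,000 cells/well in 24-well plates. They were treated from a DMSO stock (DMSO ≤0.1%) for 8, 12 or 16 h. After a PBS wash, cells were resuspended in binding buffer (10 mM HEPES pH 7.4, 2.5 mM CaCl₂, 140 mM NaCl, 0.1% BSA), stained 40 min with FITC-annexin V, then with PI, and run on the flow cytometer immediately. Values are the mean of three independent experiments.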

HeLa [4] = assay: Induction of apoptosis in human HeLa cells assessed as effect on Mcl-1 long level at 1 to 3 uM after 24 hrs by Western blot analysis; format: functional, cell-based; outline: as §2
HeLa [5] = assay: Induction of apoptosis in human HeLa cells assessed as viable cells at 1 uM after 12 hrs by annexin-V FITC/propidium iodide staining based flow cytometric analysis relative to control; format: functional; settings: read-out: Activity; outline: as §3
MCF7 [6] = assay: Induction of caspase-dependent apoptosis in human MCF7 cells assessed as activation of caspase-6 at 1 to 3 uM after 24 hrs by Western blot analysis; format: functional, cell-based; outline: as §2
HeLa [7] = assay: Induction of nitric oxide production in human HeLa cells measured over 8 hrs by Griess reaction based assay; format: functional, cell-based
Outline: (§4)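 Cells seeded at 2×10^6 cells/well for 12 h, then exposed to 1, 5 and 10 μM compound for 8 h at 37 °C. Culture supernatant mixed with Griess reagent (0.002% N-1-naphthyl-ethylenediamine dihydrochloride, 0.5% sulfanilic acid, 14% glacial acetic acid). Nitrite read by absorbance at 550 nm and compared with vehicle group.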

HeLa [8] = assay: Induction of caspase-dependent apoptosis in human HeLa cells assessed as activation of caspase-9 at 1 to 3 uM after 24 hrs by Western blot analysis; format: functional, cell-based; outline: as §2
HeLa [9] = assay: Induction of apoptosis in human HeLa cells assessed as late apoptotic cells at 1 uM after 16 hrs by annexin-V FITC/propidium iodide staining based flow cytometric analysis relative to control; format: functional; outline: as §3
MCF7 [10] = assay: Induction of nitric oxide production in human MCF7 cells at 5 uM measured over 8 hrs by Griess reaction based assay relative to control; format: functional; outline: as §4
MCF7 [11] = assay: Induction of ROS generation in human MCF7 cells at 5 uM after 12 hrs by CM-H2DCFDA staining-based FACS analysis; format: functional, cell-based
Outline: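 CM-H2DCFDA ROS: HeLa or MCF-7 cells at 2×10^6/well in 6-well plates treated with 5 μM (final) for 12 or 24 h at 37 °C. Cells harvested, washed with PBS, stained with CM-H2DCFDA in PBS 30 min at 37 °C, washed with ice-cold PBS. Read by FACScan with 488 nm argon laser.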

[12] = target: T1, Tyrosine-protein phosphatase non-receptor type 1 (Homo sapiens) (UniProt P18031); assay: Inhibition of recombinant human PTP1B using 6,8-difluoro-4-methylumbelliferyl phosphate fluorogenic substrate at 50 uM measured over 30 mins by fluorescence assay relative to control
T1 sequence (whole entry): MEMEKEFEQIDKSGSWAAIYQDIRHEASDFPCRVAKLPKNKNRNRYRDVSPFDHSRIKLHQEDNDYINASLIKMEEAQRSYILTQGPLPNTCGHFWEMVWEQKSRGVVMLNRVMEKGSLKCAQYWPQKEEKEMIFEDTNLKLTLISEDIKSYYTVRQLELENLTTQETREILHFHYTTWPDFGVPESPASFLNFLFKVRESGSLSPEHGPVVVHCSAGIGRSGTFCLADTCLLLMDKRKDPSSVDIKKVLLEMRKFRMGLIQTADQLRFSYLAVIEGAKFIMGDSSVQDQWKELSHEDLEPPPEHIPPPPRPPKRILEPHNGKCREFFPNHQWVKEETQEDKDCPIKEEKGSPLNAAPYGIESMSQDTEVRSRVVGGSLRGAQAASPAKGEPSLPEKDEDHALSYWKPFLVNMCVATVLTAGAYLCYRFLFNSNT
Outline: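 Recombinant human PTP1B, 1.56 ng/well, in buffer of 25 mM HEPES, 50 mM NaCl, 2.5 mM EDTA, DTT and 0.01 mg/mL human albumin. Preincubated with compound for 30 min in the dark, then DiFMUP added (25 μL of 10 μM solution). Fluorescence read after 10 min (ex 360/em 465 nm). Triplicates; % inhibition relative to PTP inhibitor IV (0.16 mM) and buffer controls.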

MCF7 [13] = assay: Induction of apoptosis in human MCF7 cells assessed as up-regulation of total p53 level at 5 uM after 12 hrs by sandwich ELISA; format: functional, cell-based; outline: as §1
HeLa [14] = assay: Induction of ROS generation in human HeLa cells at 5 uM after 4 hrs by DCFH-DA staining-based fluorescence spectrophotometric analysis relative to control; format: functional
Outline: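 DCFH-DA ROS: HeLa or MCF-7 cells at 2×10^6/well cultured 12 h, treated 4 or 8 h; t-BHP (10 μM) is the positive control. DCFH-DA 10 μM added for 10 min at 37 °C, cells washed twice with PBS. Fluorescence read at ex 485/em 520 nm. For the NAC arm, NAC (5 mM) is added to the medium before treatment.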

[15] = target: MAP kinase p38 (Homo sapiens) (UniProt O15264+Q15759+Q16539+P53778); assay: Activation of MAPK p38 phosphorylation in human MCF7 cells assessed as increase in ratio of phosphorylated p38 to total p38 level at 5 uM by ELISA; format: cell-based
Outline: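 Cell-based ELISA: HeLa or MCF-7 cells (20×10^3/well) grown overnight at 37 °C, 5% CO2, treated with 5 μM, then fixed and blocked. Probed with rabbit anti-total and anti-phospho P38, JNK or ERK1/2 (1:100), then HRP anti-rabbit IgG. Result is the phospho/total ratio; inhibitor arms use […], […] or SP600125. n=3.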

SMILES: Cn1cc(/C=N\NC(=O)c2cn(C)c3ccc(Br)cc23)c2ccccc21
- Activity (HeLa [1]): Active
- Activity (MCF7 [2]): Active
- Activity (HeLa [3]): 18.42%
- Activity (HeLa [4]): inactive
- viability at 1 µM (HeLa [5]): 47.8%
- Activity (MCF7 [6]): inactive
- Activity (HeLa [7]): Dose-dependent effect
- Activity (HeLa [8]): inactive
- Activity (HeLa [9]): 71.74%
- Activity (MCF7 [10]): 48.9%
- Activity (MCF7 [11]): Active
- inhibition [12]: 48%
- Activity (MCF7 [13]): Active
- Activity (HeLa [14]): 29.9%
- Activity [15]: Active
